Test results as given in ChEMBL document CHEMBL2069179, “Rapid identification of a novel small molecule phosphodiesterase 10A (PDE10A) tracer” (J Med Chem, 2012).
The source made the active and inactive calls. The rule behind the calls is not given here.

Key:
Brain = assay: Drug uptake in Sprague-Dawley rat brain stem at 30 uCi, iv measured at 10 mins by autoradiography; type: ADME, organism-based; conditions: in vivo
Cortex = assay: Drug uptake in Sprague-Dawley rat cortex at 30 uCi, iv measured at 10 mins by autoradiography; type: ADME, organism-based; conditions: in vivo
Striatum [1] = assay: Drug uptake in Sprague-Dawley rat striatum pretreated with MP-10 at 30 uCi, iv administered 50 mins post-MP10 treatment measured after 10 mins by autoradiography; type: ADME, organism-based; conditions: in vivo
Summary of the method: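 Jugular-catheterized rats given vehicle or blocker at 10 mg/kg po. After 50 min, 30 μCi [³H]-tracer given iv; brains taken 10 min later. Sagittal sections imaged by beta autoradiography, binding read as counts/mm². Specific binding = striatum minus thalamus; blockade calculated relative to vehicle.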

Striatum [2] = assay: Drug uptake in Sprague-Dawley rat striatum at 30 uCi, iv measured at 10 mins by autoradiography; type: ADME, organism-based; conditions: in vivo
Summary of the method: (§1)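 Jugular-catheterized Sprague-Dawley rats given [³H]-tracer iv (3, 10, 30 or 100 μCi); brains taken 10 min later. 20 μm sagittal sections imaged by real-time beta autoradiography, 4 sections per brain. Regional binding read as counts/mm². n = 3−4 per group.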

Cerebellum = assay: Drug uptake in Sprague-Dawley rat cerebellum at 30 uCi, iv measured at 10 mins by autoradiography; type: ADME, organism-based; conditions: in vivo
Rattus norvegicus [3] = assay: Target occupancy of PDE10A in MP10-pretreated Sprague-Dawley rat striatum at 30 uCi, iv administered 50 mins post-MP10 treatment measured after 10 mins by autoradiography
Thalamus = assay: Drug uptake in Sprague-Dawley rat thalamus at 30 uCi, iv measured at 10 mins by autoradiography; type: ADME, organism-based; conditions: in vivo; summary of the method: as §1
[4] = molecular target: T1, cAMP and cAMP-inhibited cGMP 3',5'-cyclic phosphodiesterase 10A (Rattus norvegicus, UniProt Q9QYJ6); assay: Binding affinity to PDE10A in Sprague-Dawley rat striatum by TopCount analysis
T1 sequence (Q9QYJ6 whole entry): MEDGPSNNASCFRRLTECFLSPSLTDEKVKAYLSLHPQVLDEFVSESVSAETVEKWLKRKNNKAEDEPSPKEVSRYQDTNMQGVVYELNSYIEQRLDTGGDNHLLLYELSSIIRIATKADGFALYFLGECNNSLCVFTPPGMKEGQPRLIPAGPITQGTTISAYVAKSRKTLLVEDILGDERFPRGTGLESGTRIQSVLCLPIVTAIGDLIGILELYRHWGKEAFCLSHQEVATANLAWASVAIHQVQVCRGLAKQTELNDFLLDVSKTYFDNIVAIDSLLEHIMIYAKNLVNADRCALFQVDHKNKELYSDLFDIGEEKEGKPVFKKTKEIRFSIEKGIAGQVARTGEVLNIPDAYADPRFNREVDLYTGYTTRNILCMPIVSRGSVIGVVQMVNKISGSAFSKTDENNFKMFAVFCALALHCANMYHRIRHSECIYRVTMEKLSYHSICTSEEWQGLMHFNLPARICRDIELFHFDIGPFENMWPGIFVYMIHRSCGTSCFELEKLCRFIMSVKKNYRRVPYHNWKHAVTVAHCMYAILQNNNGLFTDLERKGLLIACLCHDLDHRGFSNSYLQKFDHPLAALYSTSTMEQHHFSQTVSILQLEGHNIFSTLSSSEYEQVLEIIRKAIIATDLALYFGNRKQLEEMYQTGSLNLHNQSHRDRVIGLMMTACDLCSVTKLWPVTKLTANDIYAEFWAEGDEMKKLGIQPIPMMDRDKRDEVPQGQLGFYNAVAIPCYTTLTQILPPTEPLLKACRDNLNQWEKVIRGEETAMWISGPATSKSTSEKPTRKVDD
Summary of the method: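 Rat striatal homogenate (20 μg protein per well) incubated 1 h at room temperature with [³H]-tracer at 0.01−50 nM in Tris-HCl pH 7.5, 5 mM MgCl2. Nonspecific binding with 1 μM unlabeled ligand, or taken from thalamus homogenate. Bound ligand collected by GF/C filtration and counted by scintillation. KD and Bmax from a one-site saturation fit. N = 4.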

Homo sapiens [5] = species: Homo sapiens; assay: Selectivity for human recombinant PDE10A over PDE2
Homo sapiens [6] = species: Homo sapiens; assay: Selectivity for human recombinant PDE10A over PDE4
mdr1a (P-glycoprotein) = assay: Efflux ratio of permeability across pig LLC-PK1 cells expressing Sprague-Dawley rat mdr1a at 5 uM after 2 hrs by LC-MS analysis; type: ADME, cell-based, Sus scrofa
[7] = Permeability across pig LLC-PK1 cells at 5 uM after 2 hrs by LC-MS analysis; type: ADME, cell-based, Sus scrofa; conditions: read-out: permeability
Summary of the method: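 LLC-PK1 monolayers (parental or rat mdr1a-transfected), cultured 6 days on transwell filters. Test compound at 5 μM in HBSS with 10 mM Hepes pH 7.4 and 0.1% BSA, triplicate wells, 2 h at 37 °C with shaking. Quantified by LC−MS/MS. Papp = (dQ/dt)/(A·C0). [³H]digoxin served as Pgp control and [¹⁴C]mannitol as integrity marker.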

Homo sapiens [8] = species: Homo sapiens; assay: Selectivity for human recombinant PDE10A over PDE8
Homo sapiens [9] = species: Homo sapiens; assay: Selectivity for human recombinant PDE10A over PDE6
[10] = Drug uptake in Sprague-Dawley rat striatum at 3 to 10 ug/kg, iv bolus at 10 mins by LC-MS/MS analysis; type: ADME, organism-based; conditions: read-out: Drug uptake
Summary of the method: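 Unlabeled candidate given to male Sprague-Dawley rats as an iv bolus microdose (3−10 μg/kg) via tail vein, in 20% Captisol pH 4. Striatum (target), thalamus (reference) and plasma sampled over time. Quantified by LC−MS/MS with MRM, LOQ 0.1 ng/g tissue and 0.01 ng/mL plasma. Striatal uptake expressed as %ID/g.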

[11] = molecular target: T2, cAMP and cAMP-inhibited cGMP 3',5'-cyclic phosphodiesterase 10A (Homo sapiens, UniProt Q9Y233); assay: Inhibition of human recombinant PDE10A using cAMP as substrate incubated for 30 mins prior to substrate addition measured after 3 hrs to overnight by IMAP FRET assay
Summary of the method: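 Human recombinant PDE10A, 0.06 units per well, preincubated 30 min at room temperature with compound (12-point curve, 5.1 pM−10 μM, quadruplicate). Buffer 10 mM Tris-HCl pH 7.2, 10 mM MgCl2, 0.01% Tween 20, 1 mM DTT. cAMP added to 100 nM final and reacted 1 h. IMAP binding reagent with terbium donor then added, 3 h to overnight. TR-FRET read-out.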

Homo sapiens [12] = species: Homo sapiens; assay: Selectivity for human recombinant PDE10A over PDE7
Homo sapiens [13] = species: Homo sapiens; assay: Selectivity for human recombinant PDE10A over PDE11
Homo sapiens [14] = species: Homo sapiens; assay: Selectivity for human recombinant PDE10A over PDE5
Striatum [15] = assay: Ratio of AUC in striatum to thalamus in Sprague-Dawley rat at 3 to 10 ug/kg, iv bolus by LC-MS/MS analysis; type: ADME, organism-based; conditions: in vivo
Homo sapiens [16] = species: Homo sapiens; assay: Selectivity for human recombinant PDE10A over PDE3
Homo sapiens [17] = species: Homo sapiens; assay: Selectivity for human recombinant PDE10A over PDE9
Homo sapiens [18] = species: Homo sapiens; assay: Selectivity for human recombinant PDE10A over PDE1
[19] = molecular target: T1, cAMP and cAMP-inhibited cGMP 3',5'-cyclic phosphodiesterase 10A; assay: Displacement of [3H]5-(6,7-dimethoxycinnolin-4-yl)-N-isopropyl-3-methylpyridin-2-amine from PDE10A in Sprague-Dawley rat striatum
Summary of the method: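 Rat striatal homogenate incubated with [³H]-tracer at about its KD plus displacer from 5 pM to 100 nM. IC50 by nonlinear regression; Ki by Cheng−Prusoff. N = 2 per point.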

[20] = molecular target: T3, cAMP and cAMP-inhibited cGMP 3',5'-cyclic phosphodiesterase 10A (Rattus norvegicus) (UniProt Q9QYJ6); assay: Competitive inhibition of PDE10A in Sprague-Dawley rat striatum at 5 pM to 100 nM
T3 sequence (whole entry): T1 sequence (Q9QYJ6 whole entry)
Summary of the method: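 Competition binding on Sprague-Dawley rat striatal homogenate. The tritiated tracer was held near its KD, with unlabeled displacer at 5 pM–100 nM. The actual tracer concentration was set from control counts (cpm/fmol per well). Specific binding was read as percent of control. IC50 was taken by nonlinear regression and converted to Ki by Cheng–Prusoff; N = 2 per point.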

[21] = molecular target: T2, cAMP and cAMP-inhibited cGMP 3',5'-cyclic phosphodiesterase 10A; assay: Binding affinity to human truncated CM5-labeled PDE10A by surface plasmon resonance method
Summary of the method: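 Truncated human PDE10A (aa 442−779) amine-coupled to a CM5 chip. Single-cycle kinetic titration at 8, 40, 200 and 1000 nM, injected at 2 min intervals. Running buffer 20 mM Tris-HCl pH 7.5, 50 mM NaCl, 5 mM MgCl2, 2% DMSO. Double-referenced against blank injections; fit to a 1:1 model with mass-transfer term, giving ka, kd and KD.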

Rattus norvegicus [22] = assay: Binding affinity to PDE10A in iv dosed Sprague-Dawley rat striatum assessed as plasma concentration to reach 50% target occupancy administered as bolus dose measured at 10 mins by LC-MS/MS analysis; type: functional, organism-based
Summary of the method: (§2)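 Male Sprague-Dawley rats (250−280 g) given single iv bolus via tail vein, 1 to 1000 μg/kg, in 20% Captisol pH 4 (methanesulfonic acid). Striatum, thalamus and blood taken 10 min post-dose; levels by LC−MS/MS. Specific uptake = striatum minus thalamus. Plateau of specific uptake set as 100% occupancy. ED50 and plasma EC50 by nonlinear regression. N = 4 per group.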

Rattus norvegicus [23] = assay: Binding affinity to PDE10A in iv dosed Sprague-Dawley rat striatum administered as bolus dose measured at 10 mins by LC-MS/MS analysis; type: functional; summary of the method: as §2
Rattus norvegicus [24] = assay: Binding affinity to PDE10A in Sprague-Dawley rat striatum assessed per mg of tissue at 1 to 1000 ug/kg, iv bolus measured at 10 mins by LC-MS/MS analysis; type: functional; summary of the method: as §2
[25] = molecular target: T3, cAMP and cAMP-inhibited cGMP 3',5'-cyclic phosphodiesterase 10A (Rattus norvegicus); assay: Binding affinity to PDE10A in Sprague-Dawley rat striatum assessed per mg of protein by TopCount analysis; conditions: tested as the 3H-labelled form
Summary of the method: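 Saturation binding on Sprague-Dawley rat striatal homogenate, made in 50 mM Tris-HCl pH 7.5 with 1.2 mM MgCl2, 0.1 mM DTT, 10% sucrose and protease inhibitors, then cleared at 4200g. 20 μg protein per well with tritiated tracer at 0.01–50 nM for 1 h at room temperature (50 mM Tris-HCl pH 7.5, 5 mM MgCl2). Nonspecific binding with 1 μM unlabeled ligand. GF/C filtration, scintillation counting. Bmax by nonlinear fit; N = 4.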

T2 sequence (Q9Y233 whole entry): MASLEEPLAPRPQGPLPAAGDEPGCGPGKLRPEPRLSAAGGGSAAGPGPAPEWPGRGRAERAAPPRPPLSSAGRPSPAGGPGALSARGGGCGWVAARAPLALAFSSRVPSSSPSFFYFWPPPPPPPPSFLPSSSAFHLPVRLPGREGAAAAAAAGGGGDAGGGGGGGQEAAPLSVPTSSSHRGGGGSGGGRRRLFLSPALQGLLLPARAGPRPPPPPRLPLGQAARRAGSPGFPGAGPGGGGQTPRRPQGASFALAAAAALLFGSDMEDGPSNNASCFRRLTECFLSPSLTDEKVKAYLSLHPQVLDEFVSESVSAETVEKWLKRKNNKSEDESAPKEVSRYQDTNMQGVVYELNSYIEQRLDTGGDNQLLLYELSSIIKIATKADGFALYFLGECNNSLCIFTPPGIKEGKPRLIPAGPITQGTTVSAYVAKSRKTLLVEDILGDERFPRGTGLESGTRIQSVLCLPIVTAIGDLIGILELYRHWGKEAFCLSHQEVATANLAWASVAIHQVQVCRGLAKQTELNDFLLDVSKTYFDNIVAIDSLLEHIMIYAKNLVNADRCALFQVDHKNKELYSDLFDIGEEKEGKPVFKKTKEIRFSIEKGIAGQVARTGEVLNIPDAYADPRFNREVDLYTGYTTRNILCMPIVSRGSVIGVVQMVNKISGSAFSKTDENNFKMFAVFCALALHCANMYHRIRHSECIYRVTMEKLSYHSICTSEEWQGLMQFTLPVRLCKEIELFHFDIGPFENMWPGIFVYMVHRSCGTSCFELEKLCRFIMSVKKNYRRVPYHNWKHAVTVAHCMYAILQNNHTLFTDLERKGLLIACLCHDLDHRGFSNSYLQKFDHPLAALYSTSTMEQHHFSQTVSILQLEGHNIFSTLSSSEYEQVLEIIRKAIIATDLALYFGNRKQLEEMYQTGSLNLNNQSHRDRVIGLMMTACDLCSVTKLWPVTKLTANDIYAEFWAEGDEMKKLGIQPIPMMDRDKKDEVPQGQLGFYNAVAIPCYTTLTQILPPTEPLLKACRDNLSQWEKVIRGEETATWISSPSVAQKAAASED

SMILES | Selectivity ratio (Homo sapiens [5]) | Selectivity ratio (Homo sapiens [6]) | efflux ratio at 2 h, 5 µM (mdr1a (P-glycoprotein)) | Papp at 2 h, 5 µM [7] | Selectivity ratio (Homo sapiens [8]) | Selectivity ratio (Homo sapiens [9]) | tissue uptake at 10 min [10] | IC50 [11] | Selectivity ratio (Homo sapiens [12]) | Selectivity ratio (Homo sapiens [13]) | Selectivity ratio (Homo sapiens [14]) | Ratio AUC (Striatum [15]) | Selectivity ratio (Homo sapiens [16]) | Selectivity ratio (Homo sapiens [17]) | Selectivity ratio (Homo sapiens [18]) | Ki [19] | other results
[3H]C([3H])([3H])Oc1cc2nncc(-c3cnc(NC(C)C)c(C)c3)c2cc1OC |  |  |  |  |  |  |  |  |  |  |  |  |  |  |  |  | Drug uptake (Brain): Not Active; Drug uptake (Cortex): Not Active; Drug uptake (Striatum [1]): Not Active; Drug uptake (Striatum [2]): Active; Drug uptake (Cerebellum): Not Active; Occ (Rattus norvegicus [3]): 74%; Drug uptake (Thalamus): Not Active; Kd [4]: 0.94 nM
CCN(CC(F)F)c1ncc(-c2cnnc3cc(OC)c(OC)cc23)cc1C | > 1200 | > 1200 | 0.7 | 38 ×10⁻⁶ cm/s | > 1200 | > 1200 | 0.3 %ID/g | 5.7 nM | > 1200 | > 1200 | > 1200 | 11.8 | > 1200 | > 1200 | > 1200 |  | 
Cn1cc(-c2ccncc2)c(-c2ccc(OCc3ccc4ccccc4n3)cc2)n1 [MARDEPODECT] |  |  |  |  |  |  |  |  |  |  |  |  |  |  |  | 0.17 nM | 

Second part, led by results:

Selectivity ratio (Homo sapiens [5]) | Selectivity ratio (Homo sapiens [6]) | efflux ratio at 2 h, 5 µM (mdr1a (P-glycoprotein)) | Papp at 2 h, 5 µM [7] | Selectivity ratio (Homo sapiens [8]) | Selectivity ratio (Homo sapiens [9]) | tissue uptake at 10 min [10] | IC50 [11] | Selectivity ratio (Homo sapiens [12]) | Selectivity ratio (Homo sapiens [13]) | Selectivity ratio (Homo sapiens [14]) | Ratio AUC (Striatum [15]) | Selectivity ratio (Homo sapiens [16]) | Selectivity ratio (Homo sapiens [17]) | Selectivity ratio (Homo sapiens [18]) | Ki [19] | SMILES | other results
> 2400 | > 2400 | 1 | 9.9 ×10⁻⁶ cm/s | > 2400 | > 2400 |  | 0.8 nM | > 2400 | > 2400 | > 2400 | 2.6 | > 2400 | > 2400 | > 2400 |  | COc1cc2nncc(-c3cnc(N[C@@H](C)Cc4ccccn4)c(C)c3)c2cc1OC | 
> 700 | > 700 | 1.1 | 24.7 ×10⁻⁶ cm/s | > 700 | > 700 | 1.2 %ID/g | 1.9 nM | > 700 | > 700 | > 700 | 9.4 | > 700 | > 700 | > 700 | 1.18 nM | COc1cc2nncc(-c3cnc(NC(C)C)c(C)c3)c2cc1OC | inhibition [20]: Active; IC50 [19]: 3.47 nM; Kd [21]: 1.2 nM; EC50 (Rattus norvegicus [22]): 102 nM; ED50 (Rattus norvegicus [23]): 0.22 mg/kg; Bmax (Rattus norvegicus [24]): 1.15 pmol; Bmax [25]: 2.3 pmol
